Read-outs that look alike come from different tables or passages of the source. Positions of bridges follow the written chain, without caps; N, C: chain ends. Non-standard residues stand in square brackets, D forms with d. Residues, ends and D or L forms follow the SMILES beside them. R8 = C=CCCCCCC[C@@](C)(N)C(=O)O; S5 = C=CCCC[C@](C)(N)C(=O)O
Experiments:
HEK293T cells [1] = test: LC3-II and p62 Western blots after peptide treatment, HEK293T cells; type: cell-based; conditions: 3 h
Summary of the method: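 HEK293T cells were treated 3 h with peptide or scrambled Tat control at 10 µM (low) or 20 µM (high) in the culture medium, without or with chloroquine. Lysates were Western blotted for LC3-I/LC3-II lipidation and p62 levels.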

HEK293T cells [2] = test: MTT cytotoxicity / cell viability, HEK293T cells; type: cell-based; conditions: 12.5 and 25 µM, 5 h
EGFR [3] = test: EGFR degradation assay, H1975 cells; type: cell-based; conditions: peptide 20 μM, 15 h after EGF, n = 3
Summary of the method: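 H1975 cells were serum-starved overnight in DMEM, then stimulated with 200 ng/mL EGF in DMEM with 20 mM Hepes and 0.2% BSA, together with 20 µM peptide or scrambled control. At each time point, 20 µg lysate was immunoblotted for EGFR. EGFR was normalized to β-actin and to time 0, from three independent experiments.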

[4] = system: Beclin 1–UVRAG interaction; test: Co-IP of Beclin 1–UVRAG interaction, HEK293T; type: cell-based; conditions: peptide 20 μM added to cell lysate
EGFR [5] = test: EGFR degradation assay, HEK293T cells; type: cell-based; conditions: n = 3
Summary of the method: (§1)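 Overexpression arm: cells were transfected with FLAG-UVRAG wild-type or Leu-to-Glu mutants, or vector. Cells were washed in PBS, serum-starved overnight in DMEM, then given DMEM with 20 mM Hepes, 0.2% BSA and 200 ng/mL EGF. Peptide arm: 20 µM peptide or control was added together with EGF. At each time point, 20 µg lysate was immunoblotted for EGFR, normalized to β-actin and to time 0. Three independent experiments, mean ± SEM.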

[6] = system: Beclin 1–Atg14L interaction; test: Co-IP of Beclin 1–Atg14L interaction, HEK293T; type: cell-based; conditions: peptide 20 μM added to cell lysate
[7] = system: HeLa cells stably expressing GFP-LC3; test: Confocal imaging of GFP-LC3 puncta in HeLa cells stably expressing GFP-LC3; type: cell-based; conditions: HeLa GFP-LC3, 3 h, n = 3
Summary of the method: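 HeLa cells stably expressing GFP-LC3 were treated 3 h with peptide, scrambled control or water vehicle, with or without 25 µM chloroquine. Cells were imaged by confocal microscopy and GFP-LC3 puncta per cell were counted. Values are mean ± SEM, n = 3.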

A549 cells = test: MTT cytotoxicity / cell viability, A549 cells; type: cell-based; conditions: 12.5 and 25 µM, 5 h
[8] = biological target: Beclin 1 coiled-coil domain (Rattus norvegicus, UniProt Q91XJ1); test: ITC binding of designed peptides to Beclin 1 coiled-coil domain
EGFR [9] = test: EGFR degradation assay, A549 cells; type: cell-based; conditions: n = 3
Summary of the method: as §1

[10] = system: Beclin 1 self-association; test: Co-IP of Beclin 1 self-association; type: cell-based; conditions: HEK293T
Summary of the method: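 HEK293T cells co-transfected with GFP- and His-tagged Beclin 1. Peptide (stock 20 mM in water) was added at 20 µM either to the culture medium 6 h after transfection or to the lysate after lysis. A scrambled, unstapled Tat-fused control peptide was used at the same concentration. His-Beclin 1 association was then probed by co-IP.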

UVRAG coiled-coil domain [11] = test: ITC
Chain of UVRAG coiled-coil domain (Q8K245 whole entry, the tested form may be a part): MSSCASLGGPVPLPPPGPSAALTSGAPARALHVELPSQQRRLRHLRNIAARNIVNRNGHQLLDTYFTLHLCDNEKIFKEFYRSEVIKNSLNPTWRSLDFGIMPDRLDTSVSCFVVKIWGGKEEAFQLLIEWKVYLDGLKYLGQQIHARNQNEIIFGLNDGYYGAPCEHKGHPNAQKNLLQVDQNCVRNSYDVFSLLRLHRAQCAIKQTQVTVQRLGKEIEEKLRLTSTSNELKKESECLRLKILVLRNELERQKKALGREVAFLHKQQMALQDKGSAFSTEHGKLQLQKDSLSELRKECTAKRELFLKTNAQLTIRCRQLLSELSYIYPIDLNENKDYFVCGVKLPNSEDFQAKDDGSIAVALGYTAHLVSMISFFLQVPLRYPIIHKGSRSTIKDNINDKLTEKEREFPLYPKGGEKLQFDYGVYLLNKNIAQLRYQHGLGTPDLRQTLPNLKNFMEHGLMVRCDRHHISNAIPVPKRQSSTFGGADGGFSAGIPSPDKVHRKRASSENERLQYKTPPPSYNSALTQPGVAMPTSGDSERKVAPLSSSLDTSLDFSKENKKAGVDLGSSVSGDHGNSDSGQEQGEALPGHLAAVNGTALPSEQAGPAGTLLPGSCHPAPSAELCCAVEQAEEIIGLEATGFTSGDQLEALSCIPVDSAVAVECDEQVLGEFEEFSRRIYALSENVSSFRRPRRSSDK

UVRAG coiled-coil domain [12] = test: ITC; remark: listed apart in the source
[13] = system: endogenous Beclin 1; EGFR; conditions: EGF-stimulated endocytic transport and lysosomal degradation of EGFR; cited from earlier work
UVRAG coiled-coil domain [14] = type: binding; conditions: ITC, relative to wild type

In the case of `CCN(CC)CCCC(C)Nc1ccnc2cc(Cl)ccc12` (stereo not drawn) [CQ, chloroquine, reference compound], the “p62 level with CQ treatment” value (HEK293T cells [1]; with CQ, even with Tat-SP4) is reported as “elevated the p62 level”.

In the case of `CC[C@H](C)[C@H](NC(=O)[C@H](CC(C)C)NC(=O)[C@H](CCCNC(=N)N)NC(=O)[C@H](CCCNC(=N)N)NC(=O)[C@H](CCCNC(=N)N)NC(=O)[C@H](CCCNC(=N)N)NC(=O)[C@H](CCC(N)=O)NC(=O)[C@H](CCCNC(=N)N)NC(=O)[C@H](CCCNC(=N)N)NC(=O)[C@H](CCCCN)NC(=O)[C@H](CCCCN)NC(=O)[C@H](CCCNC(=N)N)NC(=O)CNC(=O)[C@H](Cc1ccc(O)cc1)NC(C)=O)C(=O)N[C@@H](CO)C(=O)N[C@@H](CCC(=O)O)C(=O)N[C@@H](CC(C)C)C(=O)N[C@]1(C)CCCCCCC=CCCC[C@@](C)(C(=O)N[C@@H](C)C(N)=O)NC(=O)[C@H](CCCNC(=N)N)NC(=O)[C@H](CCC(N)=O)NC(=O)[C@H](CCCCN)NC(=O)[C@H](CCC(=O)O)NC(=O)[C@H](CCCNC(=N)N)NC(=O)[C@H](CC(=O)O)NC1=O` [Tat-SP4] (Ac-YGRKKRRQRRRRLISEL[R8]DREKQR[S5]A-NH2; staple 18-25), the “cytotoxicity (MTT)” value (HEK293T cells [2]) is reported as “negligible cytotoxicity”, the EGFR degradation (EGFR [3]) is reported as ~50% and the “increase in LC3-II level” value (HEK293T cells [1]; 10 μM, with CQ, n = 3) is reported as “approximately threefold”. The “increase in LC3-II level” value (HEK293T cells [1]; 10 μM, without CQ, n = 3) was “approximately twofold”, the “increase in LC3-II level” value (HEK293T cells [1]; 20 μM, with CQ, n = 3) was “approximately fivefold” and the “increase in LC3-II level” value (HEK293T cells [1]; 20 μM, without CQ, n = 3) was “approximately threefold”. The “reduction of p62 level” value (HEK293T cells [1]; without CQ, n = 3) was ~50%, the “endogenous Beclin 1 pulled down by FLAG-UVRAG” value [4] was “significantly more endogenous Beclin 1” and the EGFR remaining (EGFR [5]; peptide 20 μM, 60 min post EGF (200 ng/mL)) was ~30%. The “endogenous Beclin 1 pulled down by Atg14L-GFP” value [6] was “significantly enhanced”, the “increase in GFP-LC3 dot numbers (autophagosomes)” value ([7]; absence of CQ) was “approximately twofold” and the “increase in GFP-LC3 dot numbers (autophagosomes)” value ([7]; presence of 25 μM CQ) was “approximately twofold”. For the same molecule, the “cytotoxicity (MTT)” value (A549 cells) was “negligible cytotoxicity”, the Kd [8] was ~6.8 µM and the EGFR remaining (EGFR [9]; A549, peptide 20 μM, 2 h after EGF) was ~75%. For the same molecule, the EGFR remaining (EGFR [9]; A549, peptide 20 μM, 5 h after EGF) was ~25%, the “Beclin 1 self-association (His-Beclin 1 pulled down by GFP-Beclin 1)” value ([10]; peptide 20 μM added to cell lysate) was “moderately reduced” and the “Beclin 1 self-association (His-Beclin 1 pulled down by GFP-Beclin 1)” value ([10]; peptide 20 μM added to cell medium 6 h posttransfection) was “more prominent”.

In the case of `CC[C@H](C)[C@H](NC(=O)[C@H](CC(C)C)NC(=O)[C@H](CC(C)C)NC(=O)[C@H](CCCNC(=N)N)NC(=O)[C@H](CCCNC(=N)N)NC(=O)[C@H](CCCNC(=N)N)NC(=O)[C@H](CCC(N)=O)NC(=O)[C@H](CCCNC(=N)N)NC(=O)[C@H](CCCNC(=N)N)NC(=O)[C@H](CCCCN)NC(=O)[C@H](CCCCN)NC(=O)[C@H](CCCNC(=N)N)NC(=O)CNC(=O)[C@H](Cc1ccc(O)cc1)NC(C)=O)C(=O)N[C@@H](CO)C(=O)N[C@@H](CCC(=O)O)C(=O)N[C@@H](CC(C)C)C(=O)N[C@]1(C)CCCCCCC=CCCC[C@@](C)(C(=O)N[C@@H](C)C(N)=O)NC(=O)[C@H](CCCNC(=N)N)NC(=O)[C@H](CCC(N)=O)NC(=O)[C@H](CCCCN)NC(=O)[C@H](CCC(=O)O)NC(=O)[C@H](CCCNC(=N)N)NC(=O)[C@H](CC(=O)O)NC1=O` [Tat-SP9] (Ac-YGRKKRRQRRRLLISEL[R8]DREKQR[S5]A-NH2; staple 18-25; N-terminus and C-terminus assumed), the Kd [8] is reported as ~56.2 µM.

In the case of “Beclin 1 coiled-coil domain (from UniProt Q91XJ1 174-264) (domain or fragment)”, the Kd (UVRAG coiled-coil domain [11]) is reported as 0.3 µM and the Kd (UVRAG coiled-coil domain [12]) is reported as 3 µM.

In the case of “Beclin 1 coiled-coil region L210E (from UniProt Q91XJ1 174-264) (domain or fragment)”, the Kd (UVRAG coiled-coil domain [12]) is reported as 10 µM.

For “Beclin 1 coiled-coil region R203E (from UniProt Q91XJ1 174-264) (domain or fragment)”, the Kd (UVRAG coiled-coil domain [12]) was 10 µM.

B1: wild-type UVRAG: wild-type UVRAG (full length Mus musculus in cells; coiled-coil construct in vitro) (protein)
chain: MSASASVGGPVPQPPPGPAAALPPGSAARALHVELPSQQRRLRHLRNIAARNIVNRNGHQLLDTYFTLHLCSTEKIYKEFYRSEVIKNSLNPTWRSLDFGIMPDRLDTSVSCFVVKIWGGKENIYQLLIEWKVCLDGLKYLGQQIHARNQNEIIFGLNDGYYGAPFEHKGYSNAQKTILLQVDQNCVRNSYDVFSLLRLHRAQCAIKQTQVTVQKIGKEIEEKLRLTSTSNELKKKSECLQLKILVLQNELERQKKALGREVALLHKQQIALQDKGSAFSAEHLKLQLQKESLNELRKECTAKRELFLKTNAQLTIRCRQLLSELSYIYPIDLNEHKDYFVCGVKLPNSEDFQAKDDGSIAVALGYTAHLVSMISFFLQVPLRYPIIHKGSRSTIKDNINDKLTEKEREFPLYPKGGEKLQFDYGVYLLNKNIAQLRYQHGLGTPDLRQTLPNLKNFMEHGLMVRCDRHHTSSAIPVPKRQSSIFGGADVGFSGGIPSPDKGHRKRASSENERLQYKTPPPSYNSALAQPVTTVPSMGETERKITSLSSSLDTSLDFSKENKKKGEDLVGSLNGGHANVHPSQEQGEALSGHRATVNGTLLPSEQAGSASVQLPGEFHPVSEAELCCTVEQAEEIIGLEATGFASGDQLEAFNCIPVDSAVAVECDEQVLGEFEEFSRRIYALNENVSSFRRPRRSSDK
modifications: left off: FLAG, end not stated, kept
In the case of B1, the EGFR remaining (EGFR [5]; UVRAG overexpression, 120 min post EGF (200 ng/mL)) is reported as ~10%, the EGFR remaining (EGFR [9]; A549, UVRAG overexpression, 3 h after EGF (200 ng/mL)) is reported as ~40% and the EGFR remaining (EGFR [9]; A549, UVRAG overexpression, 5 h after EGF (200 ng/mL)) is reported as ~5%. For the same molecule, the “endolysosomal trafficking on overexpression” value [13] was “enhanced endolysosomal trafficking”.

B2: R203E (protein)
chain: DSEQLQRELKELALEEERLIQELEDVEKNEKVVAENLEKVQAEAERLDQEEAQYQREYSEFKRQQLELDDELKSVENQMRYAQMQLDKLKK
With B2 the “reduction of binding affinity of Beclin 1–UVRAG interaction” value (UVRAG coiled-coil domain [14]) was “approximately three- to fivefold”.

B3: L210E (protein)
chain: DSEQLQRELKELALEEERLIQELEDVEKNRKVVAENEEKVQAEAERLDQEEAQYQREYSEFKRQQLELDDELKSVENQMRYAQMQLDKLKK
In the case of B3, the “reduction of binding affinity of Beclin 1–UVRAG interaction” value (UVRAG coiled-coil domain [14]) is reported as “approximately three- to fivefold”.

Source: article PMC6016778 (Proceedings of the National Academy of Sciences of the …, 2018)
